Compound activity (PubChem)
Platelet DG rel = inhibitors of platelet dense granule secretion, primary screen, cell-based, MLPCN, human platelets | human platelet-rich plasma, SFLLRN dense granule ATP release, luminescence | hit rate 0.22% among 300,000 | inhibition, %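 (compounds screened at 7.5 µM in platelet-rich plasma)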;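 active means mean replicate score, as percent of positive control, at or above 50; inconclusive means mean below 50 but at least one replicate at or above 50; inactive means mean and every replicate below 50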
TAAR1 antag = human TAAR1 antagonists, primary screen, Fluo-8 calcium fluorescence, CHO RD-HGA16 cells; inhibition, % at 3 µM; Trace amine-associated receptor 1 (Homo sapiens), Q96RJ0; hit rate 1.5% among 360,000; antagonist;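 active means inhibition above a per-plate cutoff, the mean inhibition of test compounds on that plate plus 3 SD, cut at about 49% in these data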;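 further: 0% = DMSO plus EC80 beta-PEA response and 100% = DMSO alone without agonist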
Target sequence (Q96RJ0 whole entry, looked up): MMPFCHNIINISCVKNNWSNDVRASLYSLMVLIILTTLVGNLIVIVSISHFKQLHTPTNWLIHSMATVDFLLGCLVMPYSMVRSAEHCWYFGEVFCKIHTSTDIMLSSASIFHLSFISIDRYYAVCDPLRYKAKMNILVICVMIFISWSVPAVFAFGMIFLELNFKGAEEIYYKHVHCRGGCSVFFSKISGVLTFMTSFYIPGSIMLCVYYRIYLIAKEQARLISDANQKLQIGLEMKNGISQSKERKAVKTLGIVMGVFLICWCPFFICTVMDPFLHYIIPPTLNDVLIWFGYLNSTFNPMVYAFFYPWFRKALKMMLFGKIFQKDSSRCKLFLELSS
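test system = CHO RD-HGA16 cells bearing hTAAR1 | replication = singlicate | controls = DMSO-only wells and EC80 β-PEA-stimulated wells | reagent = EC80 β-phenethylamine stimulus | read-out basis = percent inhibition of PEA-evoked calcium signal, max/basal emission ratio | schedule = seeding 17-24 h prior, 75-min 37 °C, 30-min RT dye loading | signal = kinetic Fluo-8 calcium fluorescence measurement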
TAAR1 ag = human TAAR1 agonists, primary screen, Fluo-8 calcium fluorescence, CHO RD-HGA16 cells; Trace amine-associated receptor 1 (Homo sapiens), Q96RJ0; vehicle wells 0%, saturating PEA agonist 100%; activation, % at 3 µM; hit rate 0.99% among 360,000; AID 624467, 2012;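 active means activation above the mean activation of all test compounds in the run plus 3 SD, cut at about 38% in these data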
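Assay system: CHO-derived RD-HGA16 cells with stable Gα16 and human TAAR1; timing: 17-24 h seeding, 75 min 37 °C dye, 30 min RT; read-out: % activation from peak over basal fluorescence ratio, DMSO-to-PEA scaled; measured by: kinetic Fluo-8 calcium fluorescence; benchmarks: low control DMSO, high control PEA (EC100); doses: 3 µM single concentration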
VLA-4 inh = inhibition in human VLA-4 binding assay, primary screen, VLA-4 allosteric modulator project, MLPCN library, flow cytometry, VLA-4 expressing cells; inhibition, % (about 7 µM as worked out from the volumes in the protocol); AID 2557, 2010; ligand binding flow cytometry; hit rate 0.2% among 330,000; Integrin alpha-4 (Homo sapiens), P13612; in the data active means inhibition above about 50%
Rce1 inhib = yeast Rce1p protease inhibitors, primary screen, biochemical, fluorescence, cell-free homogeneous; CAAX prenyl protease 2 (Saccharomyces cerevisiae (strain ATCC 204508 / S288c)), Q03530; yeast membranes, quenched prenylated peptide cleavage fluorescence; calls only; hit rate 0.27% among 290,000;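 active means fall in fluorescence gain of 50% or more versus controls, with final raw signal at or below 3038400; inconclusive means same 50% fall but final raw signal above 3038400; inactive means fall in fluorescence gain under 50%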;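 further: plate controls were neutral control wells for no effect and wells lacking membranes for full effect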
Target sequence (Q03530 whole entry, looked up): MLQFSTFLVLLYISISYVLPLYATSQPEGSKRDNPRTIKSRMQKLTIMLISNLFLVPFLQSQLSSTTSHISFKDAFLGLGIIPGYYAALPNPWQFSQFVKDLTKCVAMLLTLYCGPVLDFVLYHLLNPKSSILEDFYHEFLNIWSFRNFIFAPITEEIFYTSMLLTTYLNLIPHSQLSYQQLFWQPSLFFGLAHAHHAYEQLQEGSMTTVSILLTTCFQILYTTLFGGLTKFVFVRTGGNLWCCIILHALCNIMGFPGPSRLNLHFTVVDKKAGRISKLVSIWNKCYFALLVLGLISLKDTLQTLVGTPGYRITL
TAAR1 nonsel count = nonselective antagonists in TAAR1 counter-screen cells, counter-screen for hTAAR1 antagonist project, cell-based, fluorescence, calcium. inhibition, % at 3 µM. hit rate 77% among 2,400. shares compounds with TAAR1 antag. counterscreen cell line, antagonist mode. AID 651780, 2012; in the data active means inhibition above about 22%;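 further: CHO-Ga16 host cells stimulated with ATP at an EC80 level; 0% = agonist EC80 plus vehicle and 100% = vehicle without agonist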
TAAR1 ant conf = human TAAR1 antagonists, retest of hits, confirmation, cell-based, fluorescence. AID 651785, 2012. shares compounds with TAAR1 antag. inhibition, % at 3 µM. TAAR1-expressing cells, fluorescence antagonist read-out. hit rate 40% among 2,400; in the data active means inhibition above about 49%;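 further: CHO-Ga16 host cells challenged with agonist PEA near its EC80; 0% = agonist at EC80 plus vehicle and 100% = vehicle with no agonist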
Ga16 ag counter = calcium activation in Ga16-expressing cells, counter-screen for TAAR1 antagonist project, cell-based, fluorescence; shares compounds with TAAR1 antag; agonist counterscreen; activation, % at 3 µM; hit rate 18% among 2,400; in the data active means activation above about 12%;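 further: 0% = vehicle wells and 100% = saturating stimulus response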
TAAR1 ag count = TAAR1 activation by candidate antagonists – cell-based, fluorescence, counter-screen for TAAR1 antagonist project; shares compounds with TAAR1 antag; hTAAR1 cell line, agonist mode; activation, % at 3 µM; hit rate 2% among 2,400; AID 651955, 2012; in the data active means activation above about 37%;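 further: CHO cells stably expressing TAAR1 with calcium dye readout; 0% = DMSO vehicle and 100% = full agonist response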
* hit, by the source's call; i = inactive; ? = inconclusive; . = no result shown; ! = not active in a repeat. Most compounds without a hit are left out; they make up all but 2.6% or so of the library.

SMILES | Platelet DG rel | TAAR1 antag | TAAR1 ag | VLA-4 inh | Rce1 inhib | TAAR1 nonsel count | TAAR1 ant conf | Ga16 ag counter | TAAR1 ag count
Cc1ccc(S(=O)(=O)N2CCCCC2)cc1NC(=O)CNC(C)c1ccc(Cl)c(Cl)c1 (stereo not drawn) | . | 1 | 1 | 29 | . | . | . | . | .
COc1cc(CNC(=O)Nc2nc(C(N)Cc3ccc(C(F)(F)F)cc3)cs2)cc(OC)c1OC (stereo not drawn) | . | 6 | 5 | . | . | . | . | . | .
Cn1cccc1C(=O)NC1CCCCC1 | -7 | -8 | 1 | -1 | i | . | . | . | .
Cc1ccc(-c2nn(-c3cccc(F)c3)cc2CNCc2cccnc2)o1 | 3 | 66* | 9 | 12 | i | 31* | 43 | 7 | 11
COc1ccccc1N(CC(=O)NCCSc1ccccc1)S(=O)(=O)c1ccccc1 | 2 | 76* | 7 | -10 | i | 30* | 44 | 6 | 9
O=C1NC[C@H](CCCCN2C[C@H](Cc3ccc(O)cc3)N(CCc3ccc(O)cc3)C(=O)C2=O)N(CCc2ccccc2)C1=O | . | 11 | 0 | . | . | . | . | . | .
COC(=O)C[C@H]1C=C[C@H](NC(=O)c2ccccn2)[C@@H](CO)O1 | . | -23 | 6 | . | . | . | . | . | .
Cc1nc2c(OCc3ccc(OC(F)F)cc3)cccn2c1N(C)C(=O)CCC1CCCC1 | . | 78* | 2 | . | . | 39* | 54* | 7 | 3
CN(C)S(=O)(=O)n1cc(/C=C(\NC(=O)c2ccccc2Cl)C(=O)NCCN2CCOCC2)c2ccccc21 | -3 | 73* | 21 | -2 | i | 24* | 44 | 11 | 12
CCCCNc1c(-c2cccc(SC(C)CC)c2)nc2ccc(Cl)cn12 (stereo not drawn) | . | 57*! | 9 | -19 | . | 19 | 27 | 4 | 6
Cn1c(=O)oc2cc(S(=O)(=O)NCCC(=O)N3CCN(c4ccccc4F)CC3)ccc21 | 8 | -1 | 1 | 9 | i | . | . | . | .
Cc1ccc(/C=N/Nc2cccc(C(=O)O)c2)s1 | -6 | -29 | 2 | 9 | i | . | . | . | .
Cc1cn(CC(=O)NCC(C)c2ccccc2)c(=O)[nH]c1=O (stereo not drawn) | . | -10 | 2 | . | . | . | . | . | .
Cc1ccc(OCC(=O)NNC(=O)c2ccccc2OCc2c(C)noc2C)cc1 | 1 | 4 | 3 | -1 | i | . | . | . | .
Cc1ccccc1Cn1c(C)c(C(=O)NCCC#N)sc1=O | . | 2 | 3 | . | . | . | . | . | .
Cc1cccc(C)c1NC(=O)C(C1CC1)n1c(-c2ccc(C(F)(F)F)cc2)nc2ccccc21 (stereo not drawn) | . | -14 | -2 | . | . | . | . | . | .
O=C(c1ccncc1)c1ccc(N2CCN(C3CC(=O)N(Cc4ccccc4)C3=O)CC2)cc1 (stereo not drawn) | 7 | 51* | 27 | -10 | i | 26* | 27 | 11 | 10
Cc1ccccc1OCC(O)CN1CCN(C)CC1 (stereo not drawn) | 2 | 19 | 1 | -4 | i | . | . | . | .
COc1cc(NC(=O)c2oc3ccccc3c2C)ccc1NC(=O)c1ccco1 | -3 | 54* | 10 | -21 | i | 26* | 39 | 7 | 5
CC(C)c1ccc2[nH]c(O)c(N=NC(=O)c3cccc(S(=O)(=O)Nc4ccccc4Cl)c3)c2c1 | 2 | 13 | 1 | -2 | i | . | . | . | .
CN(C)CCNc1oc(/C=C/c2ccccc2)nc1C#N | -2 | -10 | 4 | 1 | i | . | . | . | .
O=C(Nc1ccc2c(c1)CCCN2C(=O)c1ccccc1)c1ccccc1Br | 9 | 66* | 9 | 5 | i | 31* | 47 | 11 | 7
COc1ccc(C(=O)N/N=C/c2ccc3cccc(OCc4ccccc4)c3n2)cc1 | -1 | 60* | 13 | -33 | i | 27* | 53* | 6 | 5
O=C(Cn1cnc2c(OCc3ccccc3)ncnc21)NCCCN1CCCC1=O | . | -4 | 3 | 23 | . | . | . | . | .
C=CCn1c(SCc2c(C)noc2C)nc2cc(C(=O)O)ccc2c1=O | -14 | 76* | 11 | 3 | i | 5 | 3 | 2 | 8
SMILES | Platelet DG rel | TAAR1 antag | TAAR1 ag | VLA-4 inh | Rce1 inhib | TAAR1 nonsel count | TAAR1 ant conf | Ga16 ag counter | TAAR1 ag count
Cc1ccc(S(=O)(=O)N/N=C/c2ccc(C(=O)O)cc2)cc1 | 7 | 1 | 2 | -10 | i | . | . | . | .
COc1ccc(N(CC(=O)NCCSc2ccccc2)S(=O)(=O)c2ccccc2)cc1 | 10 | 65* | 6 | 5 | i | 22* | 46 | 9 | 14
CC(C)(C)OC(=O)NCc1ccc(CNC(=O)c2nc[nH]c2C(=O)N2CCN(C(=O)OC(C)(C)C)CC2)cc1 | . | 61* | 26 | 0 | . | 35* | 52* | 16* | 19
CN1C(=O)CSc2ccc(NC(=O)NCc3ccccc3)cc21 | 0 | 13 | 2 | -3 | i | . | . | . | .
COc1ccc(S(=O)(=O)N2CCN(CC(O)COc3ccc(CC#N)cc3)CC2)cc1OC (stereo not drawn) | -4 | 2 | 1 | 15 | i | . | . | . | .
O=C1CN(S(=O)(=O)c2cc(Cl)ccc2Cl)c2ccccc2N1 | 13 | -19 | 1 | -8 | i | . | . | . | .
O=c1[nH]c(=S)[nH]cc1Oc1ccc(Cl)cc1Cl | 4 | -2 | 1 | . | i | . | . | . | .
CC(C)(C)c1nnc(N/N=C/c2ccccc2)n(N)c1=O | 0 | 59* | 13 | 17 | i | 30* | 52* | 9 | 5
